Measurements reported in ChEMBL document CHEMBL4368870, “Design, synthesis and biological evaluation of novel 2-phenyl pyrimidine derivatives as potent Bruton's tyrosine kinase (BTK) inhibitors” (Medchemcomm, 2019).
Activity calls are given as the source filed them. The calls are words filed in the database; no cut-off is given here.

Key:
HL-60 = assay: Antiproliferative activity against human HL60 cells after 48 hrs by MTT assay; type: functional, cell-based; conditions: HL-60, 48 h
In short: (§1)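 Cell proliferation read by MTT in three […] (HL60, Raji, Ramos), all said to over-express BTK. IC50 values were determined for each line.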

Raji [1] = assay: Antiproliferative activity against human Raji cells after 48 hrs by MTT assay; type: functional, cell-based; in short: as §1
Ramos [2] = assay: Antiproliferative activity against human Ramos cells after 48 hrs by MTT assay; type: functional, cell-based; in short: as §1
Raji [3] = assay: Antiproliferative activity against human Raji cells at 5 uM by MTT assay; type: functional, cell-based; conditions: TDE = time-dependent effect
In short: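 Raji cells, proliferation by MTT; viability followed over treatment time at 5 μM.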

Ramos [4] = assay: Induction of apoptosis in human Ramos cells assessed as viable cells at 5 uM after 48 hrs by propidium iodide staining-based flow cytometric analysis (reference value: 96.83%); type: functional; conditions: read-out: Activity
Ramos [5] = assay: Induction of apoptosis in human Ramos cells assessed as early apoptotic cells at 5 uM after 48 hrs by propidium iodide staining-based flow cytometric analysis (reference value: 1.08%); type: functional
Ramos [6] = assay: Induction of apoptosis in human Ramos cells assessed as late apoptotic cells at 5 uM after 48 hrs by propidium iodide staining-based flow cytometric analysis (reference value: 0.98%); type: functional
Ramos [7] = assay: Induction of apoptosis in human Ramos cells assessed as necrotic cells at 5 uM after 48 hrs by propidium iodide staining-based flow cytometric analysis (reference value: 1.11%); type: functional
Ramos [8] = assay: Cell cycle arrest in human Ramos cells assessed as accumulation of cells at G0/G1 phase at 5 uM after 48 hrs by propidium iodide staining-based flow cytometric analysis (reference value: 24.65%); type: functional
In short: (§2)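 Ramos cells incubated 48 h with 5 μM test agent, DMSO as blank control; DNA content by flow cytometry gives the share of cells in each cell-cycle phase.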

Ramos [9] = assay: Cell cycle arrest in human Ramos cells assessed as accumulation of cells at S phase at 5 uM after 48 hrs by propidium iodide staining-based flow cytometric analysis (reference value: 71.08%); type: functional; in short: as §2
Ramos [10] = assay: Cell cycle arrest in human Ramos cells assessed as accumulation of cells at G2/M phase at 5 uM after 48 hrs by propidium iodide staining-based flow cytometric analysis (reference value: 4.26%); type: functional; in short: as §2
Ramos [11] = assay: Cell cycle arrest in human Ramos cells assessed as apoptotic cells at 5 uM after 48 hrs by propidium iodide staining-based flow cytometric analysis (reference value: 5.03%); type: functional
Raji [12] = assay: Antiproliferative activity against human Raji cells at 40 uM after 72 hrs by MTT assay relative to control; type: functional
In short: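 Raji cells were exposed to the compound over a range of concentrations and treatment times, with the MTT-based viability read-out taken up to 72 h. The 40 μM, 72 h point is expressed as viability relative to control.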

[13] = biological target: Tyrosine-protein kinase BTK (Homo sapiens) (UniProt Q06187); assay: Inhibition of BTK phosphorylation at Tyr223 residue in human Ramos cells at 100 to 9000 nM after 24 hrs by Western blot analysis; type: cell-based
[14] = biological target: Tyrosine-protein kinase BTK (Homo sapiens) (UniProt Q06187); assay: Inhibition of BTK in human Ramos cells assessed as reduction in PLCgamma-2 phosphorylation at Try1217 residue at 100 to 9000 nM after 24 hrs by Western blot analysis; type: cell-based

Chain of Tyrosine-protein kinase BTK (Homo sapiens) (Q06187 whole entry): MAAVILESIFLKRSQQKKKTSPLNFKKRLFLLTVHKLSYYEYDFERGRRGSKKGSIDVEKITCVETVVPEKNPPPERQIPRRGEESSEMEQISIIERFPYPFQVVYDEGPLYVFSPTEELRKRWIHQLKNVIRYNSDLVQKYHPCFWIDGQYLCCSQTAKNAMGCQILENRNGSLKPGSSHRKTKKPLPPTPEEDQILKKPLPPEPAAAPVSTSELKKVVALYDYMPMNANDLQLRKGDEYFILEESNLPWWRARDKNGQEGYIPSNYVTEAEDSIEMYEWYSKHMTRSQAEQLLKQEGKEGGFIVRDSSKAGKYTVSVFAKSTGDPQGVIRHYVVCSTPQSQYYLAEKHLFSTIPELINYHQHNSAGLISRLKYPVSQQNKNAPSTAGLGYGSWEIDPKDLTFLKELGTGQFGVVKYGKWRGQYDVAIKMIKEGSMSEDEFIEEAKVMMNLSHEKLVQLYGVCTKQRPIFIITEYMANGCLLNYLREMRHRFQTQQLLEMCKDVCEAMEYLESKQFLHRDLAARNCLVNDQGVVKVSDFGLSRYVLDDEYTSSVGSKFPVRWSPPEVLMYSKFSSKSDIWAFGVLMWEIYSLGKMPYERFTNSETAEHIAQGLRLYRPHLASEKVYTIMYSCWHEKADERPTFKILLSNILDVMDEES

Row | SMILES | IC50 (HL-60) | IC50 (Raji [1]) | IC50 (Ramos [2]) | Activity (Raji [3]) | viability at 5 µM (Ramos [4]) | Activity (Ramos [5]) | Activity (Ramos [6]) | Activity (Ramos [7]) | Activity (Ramos [8]) | Activity (Ramos [9]) | Activity (Ramos [10]) | Activity (Ramos [11]) | Activity (Raji [12]) | inhibition [13] | inhibition [14]
1 | C=CC(=O)Nc1ccc(-c2nc(Cl)cc(Nc3ccc(C(=O)Nc4cc(C(F)(F)F)cc(C(F)(F)F)c4)cc3)n2)cc1 | 4.79 µM | 9.36 µM | 6.18 µM | – | – | – | – | – | – | – | – | – | – | – | –
2 | C=CC(=O)N1CCC[C@@H](n2nc(-c3ccc(Oc4ccccc4)cc3)c3c(N)ncnc32)C1 [IBRUTINIB] | 3.57 µM | 14.5 µM | 2.31 µM | Tde | 91.8% | 5.12% | 2.71% | 0.37% | 30.5% | 65.18% | 4.26% | 4.33% | – | – | –
3 | C=CC(=O)Nc1ccc(-c2nc(Cl)cc(Nc3ccc(C(=O)N(C)C)cc3)n2)cc1 | > 50 µM | 42.9 µM | > 50 µM | – | – | – | – | – | – | – | – | – | – | – | –
4 | C=CC(=O)Nc1ccc(-c2nc(Cl)cc(Nc3ccc(C(=O)N4CCCC4)cc3)n2)cc1 | 15.8 µM | 19.2 µM | 10.4 µM | – | – | – | – | – | – | – | – | – | – | – | –
5 | C=CC(=O)Nc1ccc(-c2nc(Cl)cc(Nc3ccc(C(=O)Nc4cc(C)ccc4C)cc3)n2)cc1 | 14.9 µM | 20.9 µM | 16.8 µM | – | – | – | – | – | – | – | – | – | – | – | –
6 | C=CC(=O)Nc1ccc(-c2nc(Cl)cc(Nc3ccc(C(=O)N4CCOCC4)cc3)n2)cc1 | 5.94 µM | 14.7 µM | 7.24 µM | – | – | – | – | – | – | – | – | – | – | – | –
7 | C=CC(=O)Nc1ccc(-c2nc(Cl)cc(Nc3ccc(C(=O)N(CC)CC)cc3)n2)cc1 | 9.34 µM | 12.5 µM | 11.2 µM | – | – | – | – | – | – | – | – | – | – | – | –
8 | C=CC(=O)Nc1ccc(-c2nc(Cl)cc(Nc3ccc(C(=O)Nc4cccc(C)c4)cc3)n2)cc1 | 3.66 µM | 6.98 µM | 5.39 µM | Tde | 61.3% | 25.8% | 12.7% | 0.23% | 36.27% | 59.51% | 4.21% | 13.91% | 90% | Active | Active
